Assay results: ChEMBL document CHEMBL5316271, “Microtubule-Stabilizing 1,2,4-Triazolo[1,5-a]pyrimidines as Candidate Therapeutics for Neurodegenerative Disease: Matched Molecular Pair Analyses and Computational Studies Reveal New Structure-Activity Insights” (J Med Chem, 2023)
Calls of active or inactive are those of the source. No cut-off for these calls is given here.

Columns and labels:
Primary cortical neuron [1] = assay: Induction of microtubule stabilization in mouse Primary cortical neuron cells assessed as prevention of okadaic acid induced microtubule collapse by measuring cellular acetylated alpha-tubulin level at 10 uM incubated for 8 hrs by ELISA; type: cell-based
Method in brief: (§1)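 Embryonic dissociated cortical neurons (mouse or rat) plated 3 × 10^5/well on poly-D-lysine, grown 10 days, then treated 8 h with 15 nM okadaic acid plus compound or vehicle (0.25% DMSO). Homogenate AcTub measured by ELISA; one-way ANOVA versus vehicle without okadaic acid.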

Mus musculus = assay: Binding affinity to microtubule in CD-1 mouse brain assessed as increase in de-tyrosinated alpha-tubulin level at 1 mg/kg, ip qd for 2 days […]; type: organism-based; settings: time 2.0 day
Method in brief: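 CD-1 mice (n = 4 per group) got two i.p. doses 1 mg/kg, about 24 h apart, from DMSO stock diluted into 30% Kolliphor EL in PBS pH 7.4; vehicle controls. Cortex and hippocampus taken 4 h after second dose, homogenized in RIPA with protease inhibitors, PMSF, 3 μM trichostatin A; equal protein western blot for Glu-tubulin, α-tubulin, GAPDH; infrared imaging; GluTub/α-Tub ratio versus vehicle.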

Primary cortical neuron [2] = assay: Induction of microtubule stabilization in rat Primary cortical neuron cells assessed as prevention of okadaic acid induced microtubule collapse by measuring cellular acetylated alpha-tubulin level at 1 uM incubated for 8 hrs by ELISA; type: cell-based; method in brief: as §1
Tubulin (Homo sapiens) [3] = biological target: T1, Tubulin (Homo sapiens) (UniProt P68371+Q9H4B7+P0DPH7+P68366+Q13509+Q71U36+P04350+Q3ZCM7+P07437+P68363+Q9BQE3+Q6PEY2+Q13885+Q9BVA1+Q9BUF5); assay: Induction of microtubule stabilization in human HEK293-A cells assessed as fold change in total alpha-tubulin level reduction at 1 uM incubated for 4 hrs by ELISA relative to control; type: cell-based
Method in brief: (§2)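 QBI293 cells (2 × 10^5/well) plated overnight, then fresh medium with compound (from 4–20 mM DMSO stocks) or vehicle (0.25–0.3% DMSO) for 4 h. Whole-cell extracts normalized by BCA protein; AcTub and total α-tubulin quantified by ELISA, as fold-change versus DMSO cells; one-way ANOVA.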

Tubulin (Homo sapiens) [4] = biological target: T1, Tubulin (Homo sapiens); assay: Induction of microtubule stabilization in human HEK293-A cells assessed as fold change in cellular acetylated alpha-tubulin level at 1 uM incubated for 4 hrs by ELISA relative to cevipabulin; type: cell-based
Method in brief: (§3)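 QBI293 cells (2 × 10^5/well) treated 4 h with compound or DMSO vehicle; AcTub in whole-cell extracts measured by ELISA with BCA protein normalization. Fold-change in AcTub relative to DMSO then expressed against change produced by positive-control reference compound at 100 nM run alongside, to correct day-to-day responsiveness.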

Tubulin (Homo sapiens) [5] = biological target: T1, Tubulin (Homo sapiens); assay: Induction of microtubule stabilization in human HEK293-A cells assessed as fold change in cellular acetylated alpha-tubulin level at 10 uM incubated for 4 hrs by ELISA relative to cevipabulin; type: cell-based; method in brief: as §3
Tubulin (Homo sapiens) [6] = biological target: T1, Tubulin (Homo sapiens); assay: Induction of microtubule stabilization in human HEK293-A cells assessed as fold change in total alpha-tubulin level reduction at 10 uM incubated for 4 hrs by ELISA relative to control; type: cell-based; method in brief: as §2
Tubulin (Homo sapiens) [7] = biological target: T1, Tubulin (Homo sapiens); assay: Induction of microtubule stabilization in human HEK293-A cells assessed as fold change as increase in cellular acetylated alpha-tubulin level at 1 uM incubated for 4 hrs by ELISA relative to control; type: cell-based; method in brief: as §2
Tubulin (Homo sapiens) [8] = biological target: T1, Tubulin (Homo sapiens); assay: Induction of microtubule stabilization in human HEK293-A cells assessed as fold change as increase in cellular acetylated alpha-tubulin level at 10 uM incubated for 4 hrs by ELISA relative to control; type: cell-based; method in brief: as §2

**Q.** For C[C@@H](Nc1c(-c2c(F)cc(C#CCCO)cc2F)c(Cl)nc2ncnn12)C(C)(C)C, which Activity (Primary cortical neuron [1]) is on record?
**A.** Its Activity is “Active”.

**Q.** And the Activity (Mus musculus)?
**A.** The Activity was “Active”.

**Q.** With CC(C)[C@@H](C)Nc1c(-c2c(F)cc(C#CCCO)cc2F)c(Cl)nc2ncnn12 as the compound, how does the Activity (Primary cortical neuron [1]) read?
**A.** The Activity was “Active”.

**Q.** Which Activity (Primary cortical neuron [2]) does the source give for CC(C)[C@@H](Nc1c(-c2c(F)cc(F)cc2F)c(Cl)nc2ncnn12)C(F)(F)F here?
**A.** The Activity was “inactive”.

**Q.** For C[C@@H](Nc1c(-c2c(F)cc(C#CCCCO)cc2F)c(Cl)nc2ncnn12)C(C)(C)C, which Activity (Primary cortical neuron [1]) is on record?
**A.** Its Activity is “Active”.

**Q.** With C[C@@H](Nc1c(-c2c(F)cc(C#CCCN(C)C)cc2F)c(Cl)nc2ncnn12)C(C)(C)C as the compound, how does the Activity (Primary cortical neuron [1]) read?
**A.** The Activity was “Active”.

**Q.** What about the Activity (Mus musculus) of the same compound?
**A.** The Activity was “Active”.

**Q.** For C[C@@H](Nc1c(-c2c(F)cc(C#N)cc2F)c(Cl)nc2ncnn12)C(C)(C)C, which Activity (Mus musculus) is on record?
**A.** The Activity was “Active”.

**Q.** For C[C@@H](Nc1c(-c2c(F)cc(F)cc2F)c(Cl)nc2ncnn12)C1CC1, which fold change (FC) (Tubulin (Homo sapiens) [3]) is on record?
**A.** Its fold change (FC) is 1.11.

**Q.** Which Activity (Primary cortical neuron [1]) does the source give for C[C@@H](Nc1c(-c2c(F)cc(OCCCO)cc2F)c(Cl)nc2ncnn12)C(C)(C)C here?
**A.** The Activity was “inactive”.

**Q.** What does the source list for CO[C@H]1C[C@H]2CC[C@@H](C1)N2c1c(-c2ccc(F)cc2F)c(Cl)nc2ncnn12?
**A.** fold change (FC) (Tubulin (Homo sapiens) [3]): 1.12; fold change (FC) (Tubulin (Homo sapiens) [4]): 0.54; fold change (FC) (Tubulin (Homo sapiens) [5]): 1.11; fold change (FC) (Tubulin (Homo sapiens) [6]): 1.38; fold change (FC) (Tubulin (Homo sapiens) [7]): 3.65; fold change (FC) (Tubulin (Homo sapiens) [8]): 7.43

**Q.** What does the source list for CC(C)[C@@H](C)Nc1c(-c2c(F)cc(F)cc2F)c(Cl)nc2ncnn12?
**A.** Activity (Primary cortical neuron [1]): Active; Activity (Primary cortical neuron [2]): Active

**Q.** CC(C)[C@@H](C)Nc1c(-c2c(F)cc(C#CCCCO)cc2F)c(Cl)nc2ncnn12 was tested. Which Activity (Primary cortical neuron [1]) did it give?
**A.** Its Activity is “Active”.

**Q.** How did the Activity (Primary cortical neuron [2]) turn out when CC(C)[C@H](Nc1c(-c2c(F)cc(F)cc2F)c(Cl)nc2ncnn12)C(F)(F)F was run?
**A.** Its Activity is “inactive”.

**Q.** C[C@@H](Nc1c(-c2c(F)cc(F)cc2F)c(Cl)nc2ncnn12)C1(C)N=N1 was tested. Which fold change (FC) (Tubulin (Homo sapiens) [5]) did it give?
**A.** Its fold change (FC) is 0.33.

**Q.** How did the Activity (Primary cortical neuron [1]) turn out when C[C@@H](Nc1c(-c2c(F)cc(OCCCN(C)C)cc2F)c(Cl)nc2ncnn12)C(C)(C)C was run?
**A.** The Activity was “Active”.
